Among the data in PubChem BioAssay AID624007 (Broad Institute, 2012) are DiI-HDL uptake signal change vs neutral control (%), lower = more inhibition values, retold here.

Values without a mark were called inactive.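 Rule for the calls: active = compounds lowering the uptake signal whose fitted half-maximal concentration is at most twice their top valid dose; inconclusive = flat curve between 30% and 70% signal loss, or poor fit; inactive = opposite direction, flat near zero, or potency beyond limit.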

The assay can be described thus: DiI-HDL uptake inhibition in parental ldlA7 cells, dose response, counter-screen for SR-BI HDL uptake inhibitor project, cell-based, CHO ldlA7, fluorescence, dry powder, set 2 (AID 624007). The following applies: 3 h. In short, it runs like this: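 Material: LDL receptor-deficient parental CHO ldlA7 cells; medium: HEPES-buffered (pH 7.4) F12 plus 0.5% fatty acid-free BSA; reagent: DiI-labelled HDL, 10 µg/mL final; dosing: test compounds delivered by pin transfer; incubation: 3 h exposure at 37 °C; measured by: DiI fluorescence, bottom read, Ex 550/Em 595 nm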

`CC(C)NC(=O)Nc1ccc2c(c1)CC(=O)N([C@H](C)CO)C[C@@H](C)[C@H](CN(C)S(=O)(=O)c1ccc(Cl)cc1)O2`: the DiI-HDL uptake signal change vs neutral control (%), lower = more inhibition (at 0.1 nM) is 4.77%.
Consider `CC(C)NC(=O)Nc1ccc2c(c1)C(=O)N([C@@H](C)CO)C[C@H](C)[C@H](CN(C)S(=O)(=O)c1ccc(Cl)cc1)O2`, for which, for the setting “at 46 nM”, the DiI-HDL uptake signal change vs neutral control (%), lower = more inhibition was 8.74%.
Take `CC(C)NC(=O)Nc1ccc2c(c1)C(=O)N([C@H](C)CO)C[C@@H](C)[C@@H](CN(C)S(=O)(=O)c1ccc(Cl)cc1)O2`: under “at 0.6 nM”, the DiI-HDL uptake signal change vs neutral control (%), lower = more inhibition was 5.71%.
As for `CC(C)NC(=O)Nc1ccc2c(c1)C(=O)N([C@@H](C)CO)C[C@@H](C)[C@@H](CN(C)S(=O)(=O)c1ccc(Cl)cc1)O2`, the DiI-HDL uptake signal change vs neutral control (%), lower = more inhibition (at 1.6 nM) is 4.53%.
As to `C=CCOC(=O)N(C)C[C@@H]1Oc2ccc(NC(=O)NC(C)C)cc2C(=O)N([C@H](C)CO[Si](C)(C)C(C)(C)C)C[C@H]1C`, the DiI-HDL uptake signal change vs neutral control (%), lower = more inhibition (at 35000 nM) was 18.2%.
On the same count and under the same terms, the value for `C=CCOC(=O)N(C)C[C@@H]1Oc2ccc(N)cc2C(=O)N([C@H](C)CO[Si](C)(C)C(C)(C)C)C[C@H]1C` was 4.25%.
Turning to `CC(C)NC(=O)Nc1ccc2c(c1)C(=O)N([C@@H](C)CO)C[C@H](C)[C@@H](CN(C)S(=O)(=O)c1ccc(Cl)cc1)O2`, the DiI-HDL uptake signal change vs neutral control (%), lower = more inhibition (at 0.002 nM) was 5.3%.
`CC(C)NC(=O)Nc1ccc2c(c1)C(=O)N([C@@H](C)CO)C[C@@H](C)[C@H](CN(C)S(=O)(=O)c1ccc(Cl)cc1)O2`: the DiI-HDL uptake signal change vs neutral control (%), lower = more inhibition (at 35000 nM) was -2.49%.
For the compound `CC(C)NC(=O)Nc1cccc2c1O[C@@H](CN(C)S(=O)(=O)c1ccc(Cl)cc1)[C@H](C)CN([C@H](C)CO)C2=O`, the DiI-HDL uptake signal change vs neutral control (%), lower = more inhibition (at 420 nM) is 9.23%.
`C=CCOC(=O)N(C)C[C@@H]1Oc2ccc(NC(=O)OCC3c4ccccc4-c4ccccc43)cc2C(=O)N([C@H](C)CO)C[C@H]1C`: the DiI-HDL uptake signal change vs neutral control (%), lower = more inhibition (at 35000 nM) is 18.3%.
As for `CC(C)NC(=O)Nc1ccc2c(c1)C(=O)N([C@H](C)CO)C[C@H](C)[C@H](CN(C)S(=O)(=O)c1ccc(Cl)cc1)O2`, where the note is “at 15 nM”, the DiI-HDL uptake signal change vs neutral control (%), lower = more inhibition was 8.44%.
As for `CC(C)NC(=O)Nc1ccc2c(c1)C(=O)N([C@H](C)CO)C[C@@H](C)[C@H](CN(C)S(=O)(=O)c1ccc(Cl)cc1)O2`, the DiI-HDL uptake signal change vs neutral control (%), lower = more inhibition by setting is: (at 0.001 nM) -2.43%; (at 0.1 nM) 5.95%.
